The source made the active and inactive calls.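 The calls were made as follows, unless noted: active = inhibition of the reporter signal at or above 50%; inactive = inhibition below 50%.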
Legend:
[1] = inhibitors of TNFa-induced NFkB p65 translocation, primary screen, imaging, HUVEC, MLSMR starter and 10KST1 sets (AID 438;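 active = inhibition above 20% together with a positive visual image hit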;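 also: compound added about 3h40 before a 20 min TNFalpha stimulation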;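 as to inhibition: signal is the nuclear over cytoplasmic p65 intensity ratio per well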); conditions: HUVEC TNFa-induced p65 nuclear translocation; cell count: measured here: nuclei count (cytotoxicity indicator), at 2.08 µM; inhibition: at 2 µM, stronger effect = higher value, 0% TNFa-plus-vehicle, 100% no-TNFa wells
[2] = reduction of polyQ htt aggregates in cells – imaging, exon1htt(103Q)mCFP cells, high-content imaging, primary screen (AID 483;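 active = visual image review flags a hit and inhibition of aggregation exceeds 20%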;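 also: compound exposure lasted 3 days before fixation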;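 as to nuclei count: percent of the per-plate median nuclei count of sample wells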); conditions: exon1htt(103Q)mCFP cell line, aggregate imaging, at 2 µM; inhibition of aggregation: stronger effect = higher value; nuclei count: measured here: cell count, toxicity
[3] = endothelial E-selectin expression blockers – imaging, HUVEC, immunofluorescence, MLSMR starter and 10KST1 sets, primary screen (AID 487;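 active = visually confirmed hit in the image check and inhibition above 20%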;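 as to inhibition: signal is fraction of cell area covered by stained E-selectin grains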;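 as to nuclei count: 100% = median nuclei count of all wells on the same plate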); conditions: HUVEC TNFalpha-induced E-selectin immunofluorescence imaging, at 2 µM; inhibition: stronger effect = higher value; nuclei count: measured here: cell number, toxicity
[4] = molecular target: Voltage-gated potassium channel subunit beta-2 (Rattus norvegicus) (UniProt P62483); assay: inhibitors of rat Kvbeta2 reductase activity – biochemical, NADPH fluorescence, primary screen (AID 622;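 active = fluorescence slope higher than the sample average by over 3 SD, cut at about -0.22 in these data, passing the limit was not always enough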;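 also: slope of raw intensity against log time taken from 70 to 1610 s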); conditions: recombinant KvBeta, 4-cyanobenzaldehyde reduction, at 10 µM, stronger effect = higher value
[5] = molecular target: Voltage-gated potassium channel subunit beta-2 (Rattus norvegicus) (UniProt P62483); assay: enhancers of rat Kvbeta2 NADPH turnover – biochemical, NADPH fluorescence, primary screen (AID 623;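 active = NADPH fluorescence slope more negative than the mean of all samples by about 3 SD, 99.7% confidence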;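 also: fluorescence intensity change per second fitted from 20 to 320 s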); conditions: Recombinant KvBeta, NADPH fluorescence decrease slope, 10 min; at 10 µM; stronger effect = lower value
[6] = molecular target: Muscarinic acetylcholine receptor M4 (Homo sapiens) (UniProt P08173); assay: M4-linked GIRK flux change, two-sided – cell-based, HEK293 M4/GIRK, thallium flux, BTC-AM, M4 allosteric agonist project, primary screen (AID 625;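 active = fluorescence slope after compound addition differing from the mean of all tested samples at 99.7% confidence, mostly higher but some lower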;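 also: thallium influx through GIRK channels coupled to M4 in HEK293 cells with BTC-AM dye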); conditions: at 10 µM, actives lie on both sides
In short: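 assay system = HEK293 cells with M4 receptor and GIRK channels | medium = pH 7.3 thallium assay buffer | doses = 10 µM final, single point | timing = cells overnight at 37 °C, BTC-AM loading 1 h, reads 2 min total | signal = BTC-AM fluorescence, 1 Hz kinetic reads | read-out = post-addition slope, 15–24 s, of baseline-normalized fluorescence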

[7] = blockers of RIG-like receptor reporter activation – cell-based, Sendai virus stimulus, luciferase, 10K MLSCN set, TLR/RLR signaling modifier project, primary screen (AID 602276;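 active = inhibition at or above 50% at 10 µM; inactive = inhibition below 50%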;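 also: firefly luciferase from ISG56 promoter only with Renilla not read in this screen; 0% = Sendai virus plus DMSO and 100% = medium plus DMSO without virus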); conditions: HEK293 RL24 IRF3 luciferase reporter, at 10 µM, stronger effect = higher value
[8] = TLR3 IRF3 reporter activation blockers – cell-based, poly I:C stimulus, luciferase, 10K MLSCN set, primary screen (AID 602277); conditions: HEK293-TLR3 RL24 IRF3 luciferase reporter, at 10 µM, stronger effect = higher value

Sequence of Voltage-gated potassium channel subunit beta-2 (Rattus norvegicus) (P62483 whole entry, looked up): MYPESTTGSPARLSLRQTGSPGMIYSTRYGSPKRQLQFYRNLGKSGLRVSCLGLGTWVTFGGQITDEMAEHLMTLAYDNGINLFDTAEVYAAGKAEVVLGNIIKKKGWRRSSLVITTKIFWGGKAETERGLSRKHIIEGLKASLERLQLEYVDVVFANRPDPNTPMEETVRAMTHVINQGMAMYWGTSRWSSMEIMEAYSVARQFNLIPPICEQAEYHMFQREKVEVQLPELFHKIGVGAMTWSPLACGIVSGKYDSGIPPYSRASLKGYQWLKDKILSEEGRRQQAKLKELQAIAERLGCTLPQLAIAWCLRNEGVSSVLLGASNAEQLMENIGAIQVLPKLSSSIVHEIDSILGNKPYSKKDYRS
Sequence of Muscarinic acetylcholine receptor M4 (Homo sapiens) (P08173 whole entry, looked up): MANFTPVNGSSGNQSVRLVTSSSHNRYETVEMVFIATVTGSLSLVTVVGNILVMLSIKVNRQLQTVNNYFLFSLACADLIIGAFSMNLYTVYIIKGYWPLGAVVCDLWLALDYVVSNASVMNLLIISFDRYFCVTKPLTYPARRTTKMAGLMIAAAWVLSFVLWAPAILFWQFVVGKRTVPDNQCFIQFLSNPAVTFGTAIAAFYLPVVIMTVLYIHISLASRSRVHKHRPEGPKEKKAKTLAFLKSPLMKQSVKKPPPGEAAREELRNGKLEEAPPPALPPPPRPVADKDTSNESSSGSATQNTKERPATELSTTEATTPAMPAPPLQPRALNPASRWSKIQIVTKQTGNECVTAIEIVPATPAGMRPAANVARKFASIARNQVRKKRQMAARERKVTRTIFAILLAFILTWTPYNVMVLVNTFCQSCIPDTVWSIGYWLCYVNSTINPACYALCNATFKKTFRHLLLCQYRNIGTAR

Row | Structure (SMILES) | cell count [1] | inhibition [1] | inhibition of aggregation [2] | nuclei count [2] [%] | inhibition [3] | nuclei count [3] [%] | fluorescence slope [4] | NADPH fluorescence slope [5] | fluorescence slope [6] | inhibition [7] | inhibition [8]
1 | NS(=O)(=O)c1ccc(NCc2c(F)cccc2Cl)cc1 | 300 | -3% (inactive) | 36.6% (inactive) | 79.8 | 38.8% (inactive) | 99.4 | -0.515 (inactive) | -0.000161 (inactive) | 0.00288 (inactive) | 8.08% (inactive) | -2.77% (inactive)
2 | COc1cc(NC(=O)c2ccc(COCC(F)(F)F)o2)cc(OC)c1OC | 753 | -11.9% (inactive) | -25% (inactive) | 116 | -71% (inactive) | 118 | -0.553 (inactive) | -4.6e-05 (inactive) | 0.00529 (inactive) | 15.8% (inactive) | 24.7% (inactive)
3 | CCOC(=O)CCC(=O)c1c(C)oc2ccc(OC)cc12 | 447 | -6.3% (inactive) | 4.8% (inactive) | 98.5 | 46.7% (inactive) | 118 | -0.583 (inactive) | 4e-05 (inactive) | 0.00919 (inactive) | -14.6% (inactive) | -30.6% (inactive)
4 | COc1ccc(-n2c(SCCC(=O)O)nnc2-c2ccncc2)cc1 | 359 | -6.2% (inactive) | -2.3% (inactive) | 98.2 | -27.4% (inactive) | 127 | -0.56 (inactive) | 4e-06 (inactive) | 0.00569 (inactive) | 18% (inactive) | 36.6% (inactive)
5 | Cc1cnc(C(=O)Nc2ccc(-n3cnnn3)cc2)cn1 | 508 | -16.7% (inactive) | -8.7% (inactive) | 95.2 | 15.8% (inactive) | 95.7 | -0.513 (inactive) | -5.9e-05 (inactive) | 0.00454 (inactive) | 10.3% (inactive) | -4.35% (inactive)
6 | COC(=O)CN(c1ccc(F)cc1)S(=O)(=O)c1ccccc1 | 329 | 1.8% (inactive) | -0.2% (inactive) | 86.5 | -92.2% (inactive) | 95.6 | -0.527 (inactive) | -0.000183 (inactive) | 0.00367 (inactive) | 6.05% (inactive) | -8.76% (inactive)
7 | Cc1ccc(-c2cc(C(F)(F)F)n3ncc(C(=O)O)c3n2)cc1 | 412 | 3.1% (inactive) | -8.3% (inactive) | 109 | -26.7% (inactive) | 110 | -0.524 (inactive) | -3.4e-05 (inactive) | 0.00395 (inactive) | 19.6% (inactive) | 21.8% (inactive)
8 | COc1ccccc1OC(=O)c1ccc2nsnc2c1 | 623 | -11.4% (inactive) | 25% (inactive) | 87.8 | -75.4% (inactive) | 103 | -0.585 (inactive) | -5.9e-05 (inactive) | 0.00471 (inactive) | 9.79% (inactive) | 99.7% (active)
9 | Clc1ccccc1-c1nnc2sc(-c3ccccn3)nn12 | 420 | -4.1% (inactive) | 24.3% (inactive) | 84.8 | -102% (inactive) | 118 | -0.447 (inactive) | -6.3e-05 (inactive) | 0.00382 (inactive) | 14.6% (inactive) | 14.1% (inactive)
10 | O=C(CN1C(=O)CC(c2ccccc2)=Nc2ccccc21)NCc1ccco1 | 255 | -21.4% (inactive) | 6.1% (inactive) | 74 | 27.6% (inactive) | 77.1 | -0.546 (inactive) | -4.6e-05 (inactive) | 0.00578 (inactive) | 17.2% (inactive) | 18.1% (inactive)
11 | COC(=O)c1sc(NC(=O)c2ccoc2C)nc1C | 554 | -7.5% (inactive) | 8.8% (inactive) | 94.1 | 15.5% (inactive) | 98 | -0.557 (inactive) | 8.6e-06 (inactive) | 0.00464 (inactive) | -18.1% (inactive) | -76.5% (inactive)
12 | Cc1ccc(C(=O)Nc2nc3c(s2)CCCC3)o1 | 341 | -4% (inactive) | -8.3% (inactive) | 101 | -96.9% (inactive) | 120 | -0.561 (inactive) | -4.4e-05 (inactive) | 0.00262 (inactive) | -30.4% (inactive) | -89.5% (inactive)
13 | N#C[C@@H]1[C@@H]2C(=O)N(c3ccc4c(c3)OCCO4)C(=O)[C@@H]2C2c3ccccc3C=CN21 (some centres undefined) | 351 | 0.5% (inactive) | 6.7% (inactive) | 107 | -62.1% (inactive) | 106 | -0.6 (inactive) | -2.2e-05 (inactive) | 0.00563 (inactive) | -1.7% (inactive) | -13.1% (inactive)
14 | CCOCCCNC(=O)c1ccc2c(c1)ncn2C1CCCC1 | 573 | -4.8% (inactive) | -5.5% (inactive) | 100 | -12% (inactive) | 94.4 | -0.495 (inactive) | 4.4e-05 (inactive) | 0.00159 (inactive) | -12.4% (inactive) | -122% (inactive)
15 | COc1ccccc1-n1nnnc1SCc1ccccc1 | 211 | -1.5% (inactive) | 6.5% (inactive) | 108 | -25.5% (inactive) | 92.6 | -0.51 (inactive) | -2.7e-05 (inactive) | 0.00333 (inactive) | 13% (inactive) | 16.5% (inactive)
16 | Cn1c(=O)cc(OCC(=O)N2CCN(c3cccc(C(F)(F)F)c3)CC2)c2ccccc21 | 377 | -8.3% (inactive) | -13.4% (inactive) | 118 | -12.8% (inactive) | 113 | -0.426 (inactive) | 6.8e-05 (inactive) | 0.00701 (inactive) | 13.7% (inactive) | 15.2% (inactive)
17 | Cn1c(=O)c(-c2ccccc2)nn2c3ccccc3nc12 | 704 | -35.3% (inactive) | 22.1% (inactive) | 96.1 | -79.5% (inactive) | 113 | -0.19 (inactive) | 4.4e-07 (inactive) | 0.00522 (inactive) | 13.7% (inactive) | 17.5% (inactive)
18 | O=C1CC(c2cccc(Cl)c2)CC(O)=C1C=NCCCO (centres undefined) | 498 | -18.1% (inactive) | 0.4% (inactive) | 87.3 | 28.3% (inactive) | 98.3 | -0.393 (inactive) | 4.1e-05 (inactive) | 0.00604 (inactive) | 16.7% (inactive) | 20.9% (inactive)
19 | Cc1nc2cccc(C(=O)NC3CCCCC3)c2o1 | 369 | 6.8% (inactive) | -19.6% (inactive) | 53.7 | -67.3% (inactive) | 102 | -0.416 (inactive) | -1.2e-05 (inactive) | 0.00546 (inactive) | 10.4% (inactive) | 13.1% (inactive)

From PubChem BioAssay
